Assay results reported in ChEMBL document CHEMBL1155878, “Substituted 6-phenyl-2-naphthols. Potent and selective nonsteroidal inhibitors of 17beta-hydroxysteroid dehydrogenase type 1 (17beta-HSD1): design, synthesis, biological evaluation, and pharmacokinetics” (J Med Chem, 2008).
The source made the active and inactive calls. No cut-off for these calls is given here.

Legend:
[1] = AUC (0 to infinity) in Wistar rat at 10 mg/kg, po; assay type: ADME, organism-based; design: dose 10 mg/kg, route oral, time infinity; conditions: plasma
Summary of the method: (§1)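 Four adult male Wistar rats per group given 10 mg/kg orally in labrasol/water (1:1), cassette dosing. Rats were jugular-cannulated under ketamine/xylazine and sampled freely moving at 1, 2, 3, 4, 6, 8, 10 and 24 h. Plasma stored at -20 °C and quantified by HPLC-MS/MS (ESI triple quadrupole).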

[2] = target: T1, 17-beta-hydroxysteroid dehydrogenase type 1 (Homo sapiens, UniProt P14061); experiment: Inhibition of human placental 17beta-HSD1 assessed as conversion of [3H]estrone to [3H]17beta-estradiol
T1 sequence (P14061 whole entry): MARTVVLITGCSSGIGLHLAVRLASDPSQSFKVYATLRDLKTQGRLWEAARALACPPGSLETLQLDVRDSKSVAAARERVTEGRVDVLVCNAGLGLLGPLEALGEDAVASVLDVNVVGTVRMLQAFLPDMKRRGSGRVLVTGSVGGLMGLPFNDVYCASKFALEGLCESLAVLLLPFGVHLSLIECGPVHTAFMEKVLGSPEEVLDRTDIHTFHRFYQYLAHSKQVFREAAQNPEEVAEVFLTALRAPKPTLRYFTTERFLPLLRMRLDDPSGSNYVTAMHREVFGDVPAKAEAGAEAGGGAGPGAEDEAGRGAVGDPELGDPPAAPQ

[3] = AUC (0 to tlast) in Wistar rat at 10 mg/kg, po; assay type: ADME, organism-based; design: dose 10 mg/kg, route oral; conditions: plasma; summary of the method: as §1
[4] = Terminal half life in Wistar rat at 10 mg/kg, po; assay type: ADME, organism-based; design: dose 10 mg/kg, route oral; conditions: in vivo; summary of the method: as §1
Rattus norvegicus [5] = experiment: Tlast in Wistar rat at 10 mg/kg, po; assay type: ADME, organism-based; design: dose 10 mg/kg, route oral; conditions: in vivo; summary of the method: as §1
[6] = Cmax in Wistar rat at 10 mg/kg, po; assay type: ADME, organism-based; design: dose 10 mg/kg, route oral; conditions: in vivo; summary of the method: as §1
[7] = Tmax in Wistar rat at 10 mg/kg, po; assay type: ADME, organism-based; design: dose 10 mg/kg, route oral; conditions: in vivo; summary of the method: as §1
[8] = Stimulation of human […] cell proliferation at 100 nM after 8 days by MTT assay relative to 17-beta estradiol; assay type: functional
Rattus norvegicus [9] = experiment: Clast in Wistar rat at 10 mg/kg, po; assay type: ADME, organism-based; design: dose 10 mg/kg, route oral; conditions: in vivo; summary of the method: as §1
[10] = target: T2, 17-beta-hydroxysteroid dehydrogenase type 1 (Homo sapiens) (UniProt P14061); experiment: Inhibition of human placental 17beta-HSD1 assessed as conversion of [3H]estrone to [3H]17beta-estradiol at 100 nM
T2 sequence (whole entry): T1 sequence (P14061 whole entry)
Summary of the method: (§2)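 Cytosolic enzyme from human placenta, purified by ammonium sulfate precipitation, with NADH 500 µM. Incubated at 37 °C in 50 mM phosphate buffer with 20% glycerol and 1 mM EDTA, 1% DMSO final. Started with [3H]E1 (500 nM final) and stopped with HgCl2 after 10 min. Ether extraction, then HPLC with radioflow detection of E1/E2. Result is % inhibition = 100 − % conversion, from ≥3 independent experiments.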

[11] = target: T2, 17-beta-hydroxysteroid dehydrogenase type 1 (Homo sapiens); experiment: Inhibition of human placental 17beta-HSD1 assessed as conversion of [3H]estrone to [3H]17beta-estradiol at 1 uM; summary of the method: as §2
[12] = target: T3, 17-beta-hydroxysteroid dehydrogenase type 2 (Homo sapiens, UniProt P37059); experiment: Inhibition of human placental 17beta-HSD2 assessed as conversion of [3H]17beta-estradiol to [3H]estrone
T3 sequence (P37059 whole entry): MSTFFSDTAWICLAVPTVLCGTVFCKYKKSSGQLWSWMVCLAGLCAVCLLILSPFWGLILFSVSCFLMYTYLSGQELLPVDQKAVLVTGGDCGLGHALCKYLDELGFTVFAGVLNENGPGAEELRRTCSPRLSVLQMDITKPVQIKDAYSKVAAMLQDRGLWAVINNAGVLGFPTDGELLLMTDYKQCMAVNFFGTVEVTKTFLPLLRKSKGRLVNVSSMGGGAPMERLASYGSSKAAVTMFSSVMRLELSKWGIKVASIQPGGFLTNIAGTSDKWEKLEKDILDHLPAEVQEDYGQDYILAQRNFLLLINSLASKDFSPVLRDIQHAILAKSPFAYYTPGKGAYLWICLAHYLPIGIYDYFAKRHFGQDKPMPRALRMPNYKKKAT
Summary of the method: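 Human placental microsomal fraction incubated with NAD+ (1500 µM), test compound and unlabeled plus [3H]E2 (final 500 nM) for 20 min at 37 °C. The reaction was stopped with HgCl2 and extracted with ether. E1 and E2 were separated by HPLC with radioflow detection. Percent conversion was used to derive inhibition. Values are the mean of three determinations; IC50 was measured for selected compounds.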

T47C = experiment: Stimulation of human […] cell proliferation at 0.1 nM after 8 days by MTT assay; assay type: functional, cell-based
[13] = target: T4, 17-beta-hydroxysteroid dehydrogenase type 2 (Homo sapiens) (UniProt P37059); experiment: Inhibition of human recombinant expressed in Sf9 cells 17beta-HSD2 assessed as conversion of [3H]17beta-estradiol to [3H]estrone at 1 uM
T4 sequence (whole entry): T3 sequence (P37059 whole entry)
Summary of the method: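 Microsomes from Sf9 cells infected with baculovirus. Incubated with 30 nM [3H]E2 and 1 mM NAD+ in 20 mM KH2PO4, pH 7.4, for 30 min at room temperature, with 1% DMSO. Stopped with 10% trichloroacetic acid. E1/E2 radioactivity used for conversion; inhibition = 100 − % conversion, from two independent experiments.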

Oc1cccc(-c2ccc3c(-c4ccccc4)c(O)ccc3c2)c1
AUC(0-inf) [1]: 12700 ng·h/mL
IC50 [2]: 20 nM
AUC(0-t) [3]: 11700 ng·h/mL
half-life [4]: 6 h
tz (Rattus norvegicus [5]): 24 h
Cmax [6]: 860 ng/mL
Tmax [7]: 4 h
Activity [8]: 39%
Cz (Rattus norvegicus [9]): 115 ng/mL

O=C(Nc1ncccn1)c1c(O)ccc2cc(-c3cccc(O)c3)ccc12
Activity [10]: inactive
Activity [11]: inactive

Oc1cccc(-c2ccc3c(Br)c(O)ccc3c2)c1
IC50 [2]: 40 nM
IC50 [12]: 639 nM

N#Cc1cc(-c2cccc(O)c2)cc2ccc(O)cc12
inhibition [10]: inactive
inhibition [11]: 53%

C[C@]12CC[C@@H]3c4ccc(O)cc4CC[C@H]3[C@@H]1CC[C@@H]2O
Activity (T47C): Active

O=C(Nc1ccccn1)c1c(O)ccc2cc(-c3cccc(O)c3)ccc12
Activity [10]: inactive
Activity [11]: inactive

N#Cc1cc(O)cc2ccc(-c3cccc(O)c3)cc12
inhibition [10]: 73%
inhibition [11]: 99%

Oc1cccc(-c2ccc3cc(O)ccc3c2)c1
AUC(0-inf) [1]: 30700 ng·h/mL
AUC(0-t) [3]: 29700 ng·h/mL
half-life [4]: 4 h
tz (Rattus norvegicus [5]): 24 h
Cmax [6]: 2230 ng/mL
Tmax [7]: 6 h
Activity [8]: 41%
Cz (Rattus norvegicus [9]): 159 ng/mL

O=S(=O)(c1ccccc1)c1c(O)ccc2cc(-c3cccc(O)c3)ccc12
inhibition [11]: 33%

CNC(=O)CCc1c(O)ccc2cc(-c3cccc(O)c3)ccc12
inhibition [13]: 36%

Cc1nnc(NC(=O)c2c(O)ccc3cc(-c4cccc(O)c4)ccc23)s1
inhibition [11]: 73%

Cc1ccc(S(=O)(=O)c2c(O)ccc3cc(-c4cccc(O)c4)ccc23)cc1
inhibition [11]: 75%
